# Experiments:
# [1] = test system: A-431; experiment: cells; format: functional, cell-based; details: Homo sapiens, A-431, 48 h
# [2] = test system: NCI-H1975; experiment: cells; format: functional, cell-based; details: Homo sapiens, NCI-H1975, 48 h
# [3] = molecular target: Epidermal growth factor receptor (Homo sapiens, UniProt P00533);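 also: inhibition of wild-type EGFR read out by HTRF, with a 5 min incubation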
# [4] = molecular target: Epidermal growth factor receptor (Homo sapiens, UniProt P00533, T790M); format: protein assay
# Chain of Epidermal growth factor receptor (Homo sapiens, UniProt P00533, T790M) (P00533 25-1210 T790M limits assumed): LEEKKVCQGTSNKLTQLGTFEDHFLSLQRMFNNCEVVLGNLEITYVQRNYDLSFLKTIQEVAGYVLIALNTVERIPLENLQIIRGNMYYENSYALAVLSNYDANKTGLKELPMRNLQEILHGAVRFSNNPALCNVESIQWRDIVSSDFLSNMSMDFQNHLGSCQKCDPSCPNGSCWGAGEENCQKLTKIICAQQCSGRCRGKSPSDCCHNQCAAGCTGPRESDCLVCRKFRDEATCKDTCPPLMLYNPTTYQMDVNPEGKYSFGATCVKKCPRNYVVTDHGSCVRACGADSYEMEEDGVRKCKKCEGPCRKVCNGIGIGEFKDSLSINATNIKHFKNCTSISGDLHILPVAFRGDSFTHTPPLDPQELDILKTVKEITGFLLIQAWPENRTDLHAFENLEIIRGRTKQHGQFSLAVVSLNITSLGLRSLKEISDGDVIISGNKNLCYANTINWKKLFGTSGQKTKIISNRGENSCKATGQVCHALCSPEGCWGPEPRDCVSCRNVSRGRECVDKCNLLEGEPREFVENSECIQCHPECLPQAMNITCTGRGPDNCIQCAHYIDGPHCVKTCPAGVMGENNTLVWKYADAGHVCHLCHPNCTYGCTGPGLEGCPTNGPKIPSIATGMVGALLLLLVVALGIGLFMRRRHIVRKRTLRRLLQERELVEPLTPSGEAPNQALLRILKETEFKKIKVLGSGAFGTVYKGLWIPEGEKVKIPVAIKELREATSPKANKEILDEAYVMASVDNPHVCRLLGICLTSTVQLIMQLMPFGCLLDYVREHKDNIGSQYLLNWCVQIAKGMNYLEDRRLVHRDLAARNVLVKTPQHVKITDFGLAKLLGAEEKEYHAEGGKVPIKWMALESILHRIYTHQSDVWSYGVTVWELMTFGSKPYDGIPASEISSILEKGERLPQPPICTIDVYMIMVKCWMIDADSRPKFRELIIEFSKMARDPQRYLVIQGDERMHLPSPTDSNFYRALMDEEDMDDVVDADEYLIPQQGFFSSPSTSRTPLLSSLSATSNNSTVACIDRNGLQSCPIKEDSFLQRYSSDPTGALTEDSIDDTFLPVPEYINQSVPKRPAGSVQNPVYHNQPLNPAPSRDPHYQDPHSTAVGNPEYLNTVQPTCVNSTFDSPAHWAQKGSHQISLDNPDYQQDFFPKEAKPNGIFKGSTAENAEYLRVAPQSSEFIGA
# [5] = molecular target: Receptor tyrosine-protein kinase erbB-2 (Homo sapiens, UniProt P04626); experiment: Inhibition of wild type HER2 (unknown origin) incubated for 5 mins by HTRF assay
# Chain of Receptor tyrosine-protein kinase erbB-2 (P04626 whole entry): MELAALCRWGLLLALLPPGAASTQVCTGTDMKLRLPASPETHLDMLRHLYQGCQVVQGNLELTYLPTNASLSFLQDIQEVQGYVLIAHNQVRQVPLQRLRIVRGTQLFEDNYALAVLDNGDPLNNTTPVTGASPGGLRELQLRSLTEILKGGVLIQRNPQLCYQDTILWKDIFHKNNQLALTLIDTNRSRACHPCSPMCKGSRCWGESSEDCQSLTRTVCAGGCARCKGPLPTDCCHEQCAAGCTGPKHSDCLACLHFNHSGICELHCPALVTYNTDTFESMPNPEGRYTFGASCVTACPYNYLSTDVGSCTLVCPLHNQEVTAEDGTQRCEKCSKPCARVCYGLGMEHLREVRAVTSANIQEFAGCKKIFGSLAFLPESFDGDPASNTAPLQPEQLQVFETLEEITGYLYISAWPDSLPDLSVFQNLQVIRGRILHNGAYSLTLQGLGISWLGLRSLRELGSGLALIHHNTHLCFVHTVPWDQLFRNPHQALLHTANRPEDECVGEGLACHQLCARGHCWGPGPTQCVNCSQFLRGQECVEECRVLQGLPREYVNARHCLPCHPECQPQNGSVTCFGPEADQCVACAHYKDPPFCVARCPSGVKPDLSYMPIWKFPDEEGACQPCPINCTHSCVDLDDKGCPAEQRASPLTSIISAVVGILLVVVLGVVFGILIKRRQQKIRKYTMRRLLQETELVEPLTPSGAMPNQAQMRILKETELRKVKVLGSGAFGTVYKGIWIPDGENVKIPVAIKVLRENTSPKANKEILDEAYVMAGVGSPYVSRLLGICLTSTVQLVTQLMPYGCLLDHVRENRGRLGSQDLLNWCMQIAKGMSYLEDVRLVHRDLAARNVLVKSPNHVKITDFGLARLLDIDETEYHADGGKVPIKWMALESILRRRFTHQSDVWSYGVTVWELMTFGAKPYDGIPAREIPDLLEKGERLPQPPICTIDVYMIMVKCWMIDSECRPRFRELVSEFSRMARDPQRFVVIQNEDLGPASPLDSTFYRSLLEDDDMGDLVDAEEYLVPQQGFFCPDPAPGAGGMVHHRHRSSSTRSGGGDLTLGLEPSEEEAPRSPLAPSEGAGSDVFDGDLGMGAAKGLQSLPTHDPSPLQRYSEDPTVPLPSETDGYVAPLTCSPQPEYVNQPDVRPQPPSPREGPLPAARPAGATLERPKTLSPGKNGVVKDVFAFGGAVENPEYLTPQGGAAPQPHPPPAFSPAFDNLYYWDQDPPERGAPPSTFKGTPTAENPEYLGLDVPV
# [6] = Intrinsic clearance in human liver microsomes assessed per mg protein at 1 uM in presence of NADPH after 0.5 to 30 mins by LC/MS/MS method; format: ADME; details: read-out: CLH
# [7] = Intrinsic clearance in rat liver microsomes assessed per mg protein at 1 uM in presence of NADPH after 0.5 to 30 mins by LC/MS/MS method; format: ADME; details: read-out: CLH
# [8] = Intrinsic clearance in mouse liver microsomes assessed per mg protein at 1 uM in presence of NADPH after 0.5 to 30 mins by LC/MS/MS method; format: ADME; details: read-out: CLH
# [9] = Intrinsic clearance in dog liver microsomes assessed per mg protein at 1 uM in presence of NADPH after 0.5 to 30 mins by LC/MS/MS method; format: ADME, Canis lupus familiaris; details: read-out: CLH
# [10] = Intrinsic clearance in monkey liver microsomes assessed per mg protein at 1 uM in presence of NADPH after 0.5 to 30 mins by LC/MS/MS method; format: ADME, Macaca mulatta; details: rhesus monkey, read-out: CLH
# [11] = molecular target: Cytochrome P450 3A4 (Homo sapiens, UniProt P08684); experiment: Inhibition of CYP3A4 in human hepatic microsomes after 20 mins by LC/MS/MS method; format: ADME, Liver
# [12] = molecular target: Cytochrome P450 2D6 (Homo sapiens, UniProt P10635); experiment: Inhibition of CYP2D6 in human hepatic microsomes after 20 mins by LC/MS/MS method; format: ADME, Liver
# [13] = molecular target: Cytochrome P450 2C9 (Homo sapiens, UniProt P11712); experiment: Inhibition of CYP2C9 in human hepatic microsomes after 20 mins by LC/MS/MS method; format: ADME, Liver
# [14] = molecular target: T1, Cytochrome P450 1A2 (Homo sapiens, UniProt P05177); experiment: Inhibition of CYP1A2 in human hepatic microsomes after 20 mins by LC/MS/MS method; format: ADME, Liver
# T1 sequence (P05177 whole entry): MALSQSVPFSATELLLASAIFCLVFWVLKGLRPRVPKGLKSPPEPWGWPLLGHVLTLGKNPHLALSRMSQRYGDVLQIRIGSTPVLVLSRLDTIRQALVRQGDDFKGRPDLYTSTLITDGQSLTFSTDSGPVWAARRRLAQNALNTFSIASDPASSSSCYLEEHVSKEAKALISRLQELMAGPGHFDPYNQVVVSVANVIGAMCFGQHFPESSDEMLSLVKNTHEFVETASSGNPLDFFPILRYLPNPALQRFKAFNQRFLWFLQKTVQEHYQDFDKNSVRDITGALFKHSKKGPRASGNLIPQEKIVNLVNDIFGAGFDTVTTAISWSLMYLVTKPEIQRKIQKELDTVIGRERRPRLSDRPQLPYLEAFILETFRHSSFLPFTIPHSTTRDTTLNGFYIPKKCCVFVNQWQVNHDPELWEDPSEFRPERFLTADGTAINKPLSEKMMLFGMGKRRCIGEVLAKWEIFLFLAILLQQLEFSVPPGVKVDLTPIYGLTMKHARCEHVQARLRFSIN
# [15] = molecular target: Cytochrome P450 2C19 (Homo sapiens, UniProt P33261); experiment: Inhibition of CYP2C19 in human hepatic microsomes after 20 mins by LC/MS/MS method; format: ADME, Liver
# [16] = AUC (0 to infinity) in BALB/c mouse at 10 mg/kg, po after 24 hrs by LC/MS/MS method; format: ADME, organism-based, Plasma; parameters: dose 10 mg/kg, route oral, time infinity; details: BALB/c, plasma
# [17] = Cmax in BALB/c mouse at 10 mg/kg, po after 24 hrs by LC/MS/MS method; format: ADME, organism-based; parameters: dose 10 mg/kg, route oral; details: in vivo
# [18] = Apparent clearance in BALB/c mouse at 10 mg/kg, po after 24 hrs by LC/MS/MS method; format: ADME, organism-based; parameters: dose 10 mg/kg, route oral; details: BALB/c, in vivo, read-out: CL(app)
# [19] = test system: Mus musculus; experiment: Apparent volume of distribution in BALB/c mouse at 10 mg/kg, po after 24 hrs by LC/MS/MS method; format: ADME, organism-based; parameters: dose 10 mg/kg, route oral; details: in vivo
# [20] = Oral bioavailability in BALB/c mouse at 10 mg/kg after 24 hrs by LC/MS/MS method; format: ADME, organism-based; details: in vivo
# [21] = Ratio of drug level in lung to plasma in BALB/c mouse at 30 mg/kg, po after 6 hrs by LC/MS/MS method; format: ADME, organism-based; parameters: dose 30 mg/kg, route oral
# Outline: (§1)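 BALB/c mice received a single oral dose of 30 mg/kg. Drug concentrations in lung, brain and plasma were measured at multiple time points over 6 h. Mean tissue levels are expressed as a lung/plasma/brain ratio, with plasma set to 1.0.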
# [22] = Ratio of drug level in brain to plasma in BALB/c mouse at 30 mg/kg, po after 6 hrs by LC/MS/MS method; format: ADME, organism-based; parameters: dose 30 mg/kg, route oral; details: read-out: BPR
# Outline: as §1
# [23] = molecular target: T2, hERG (KCNH2) (Homo sapiens, UniProt Q12809); experiment: Inhibition of human ERG assessed as reduction in channel currents at 1 uM
# T2 sequence (Q12809 whole entry): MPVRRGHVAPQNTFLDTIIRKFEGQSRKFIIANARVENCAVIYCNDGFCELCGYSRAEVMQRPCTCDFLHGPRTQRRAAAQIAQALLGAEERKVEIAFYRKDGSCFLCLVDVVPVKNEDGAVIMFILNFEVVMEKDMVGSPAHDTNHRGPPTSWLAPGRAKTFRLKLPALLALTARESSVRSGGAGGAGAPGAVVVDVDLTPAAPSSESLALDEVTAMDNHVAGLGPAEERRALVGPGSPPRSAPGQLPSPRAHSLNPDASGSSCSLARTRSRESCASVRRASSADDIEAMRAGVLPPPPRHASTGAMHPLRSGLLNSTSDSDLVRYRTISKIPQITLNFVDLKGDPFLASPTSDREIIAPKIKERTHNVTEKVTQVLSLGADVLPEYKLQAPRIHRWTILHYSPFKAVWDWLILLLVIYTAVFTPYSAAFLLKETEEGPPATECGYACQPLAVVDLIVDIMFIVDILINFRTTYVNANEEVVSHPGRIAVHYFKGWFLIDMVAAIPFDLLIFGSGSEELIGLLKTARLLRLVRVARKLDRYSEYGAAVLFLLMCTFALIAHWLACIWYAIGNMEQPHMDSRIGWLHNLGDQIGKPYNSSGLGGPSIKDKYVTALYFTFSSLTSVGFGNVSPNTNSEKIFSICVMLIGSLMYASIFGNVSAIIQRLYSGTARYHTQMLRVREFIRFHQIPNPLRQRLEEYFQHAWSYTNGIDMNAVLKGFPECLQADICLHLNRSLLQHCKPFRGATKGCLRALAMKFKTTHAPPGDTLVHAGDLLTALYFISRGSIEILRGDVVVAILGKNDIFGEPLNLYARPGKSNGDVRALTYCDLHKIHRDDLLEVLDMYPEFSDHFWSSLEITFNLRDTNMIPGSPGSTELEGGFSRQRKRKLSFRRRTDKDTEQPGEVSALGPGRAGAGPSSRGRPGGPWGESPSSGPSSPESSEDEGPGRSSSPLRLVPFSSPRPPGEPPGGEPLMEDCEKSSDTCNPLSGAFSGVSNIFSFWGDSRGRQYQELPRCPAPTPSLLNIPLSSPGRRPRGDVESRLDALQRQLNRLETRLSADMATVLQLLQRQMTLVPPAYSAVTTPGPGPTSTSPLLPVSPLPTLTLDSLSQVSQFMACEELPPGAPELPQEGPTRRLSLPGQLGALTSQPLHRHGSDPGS
# [24] = molecular target: T2, hERG (KCNH2); experiment: Inhibition of human ERG assessed as reduction in channel currents at 10 uM
# [25] = test system: NCI-H1975; experiment: Antitumor activity against human NCI-H1975 cells xenografted in nude mouse assessed as reduction in tumor growth at 30 mg/kg/day, ig relative to untreated control; format: functional; details: route intragastric
# [26] = test system: SW-620; experiment: Growth inhibition of human SW620 cells at 5 uM; format: functional; details: read-out: GI
# Chain of Epidermal growth factor receptor (Homo sapiens, UniProt P00533) (P00533 whole entry): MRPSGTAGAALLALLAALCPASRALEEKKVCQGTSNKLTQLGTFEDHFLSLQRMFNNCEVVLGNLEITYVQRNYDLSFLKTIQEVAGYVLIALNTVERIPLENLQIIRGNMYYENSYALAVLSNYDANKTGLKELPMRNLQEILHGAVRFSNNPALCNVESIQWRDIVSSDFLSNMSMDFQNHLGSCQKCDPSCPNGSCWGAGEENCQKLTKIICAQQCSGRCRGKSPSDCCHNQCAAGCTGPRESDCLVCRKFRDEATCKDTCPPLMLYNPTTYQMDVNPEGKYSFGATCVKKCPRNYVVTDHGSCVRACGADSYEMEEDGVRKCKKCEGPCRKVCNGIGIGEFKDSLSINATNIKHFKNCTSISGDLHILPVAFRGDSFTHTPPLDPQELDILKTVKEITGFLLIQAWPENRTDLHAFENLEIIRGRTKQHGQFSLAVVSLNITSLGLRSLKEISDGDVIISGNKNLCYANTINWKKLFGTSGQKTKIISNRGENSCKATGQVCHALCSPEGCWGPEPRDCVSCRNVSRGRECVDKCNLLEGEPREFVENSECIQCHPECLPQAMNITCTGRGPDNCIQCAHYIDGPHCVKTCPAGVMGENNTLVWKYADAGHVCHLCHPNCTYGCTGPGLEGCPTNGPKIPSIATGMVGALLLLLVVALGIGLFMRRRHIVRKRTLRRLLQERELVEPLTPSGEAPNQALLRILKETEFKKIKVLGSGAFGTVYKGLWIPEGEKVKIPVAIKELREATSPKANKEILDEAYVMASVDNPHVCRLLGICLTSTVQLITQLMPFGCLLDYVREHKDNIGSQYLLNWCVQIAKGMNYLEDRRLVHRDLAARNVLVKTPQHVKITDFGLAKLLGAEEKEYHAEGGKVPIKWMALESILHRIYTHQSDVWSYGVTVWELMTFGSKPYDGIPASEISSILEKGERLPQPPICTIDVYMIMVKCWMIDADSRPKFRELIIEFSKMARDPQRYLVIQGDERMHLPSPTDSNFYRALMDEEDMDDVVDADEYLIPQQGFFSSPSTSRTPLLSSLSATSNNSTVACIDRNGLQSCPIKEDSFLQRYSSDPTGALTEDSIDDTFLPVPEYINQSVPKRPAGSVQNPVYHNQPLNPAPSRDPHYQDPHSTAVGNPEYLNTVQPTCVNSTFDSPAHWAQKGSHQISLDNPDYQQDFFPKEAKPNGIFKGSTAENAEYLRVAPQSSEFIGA
smiles,measurement,setting,value
O=C(Nc1cc2c(Nc3ccc(F)c(Cl)c3)ncnc2cc1O[C@H]1CCOC1)/C(F)=C\CN1CCCCC1,IC50,[1],1800 nM
same,IC50,[2],710 nM
same,IC50,[3],2.55 nM
CCOc1cc2ncnc(Nc3ccc(Oc4ccc(C)nc4)c(Cl)c3)c2cc1NC(=O)/C(F)=C\CN1CCCCC1,IC50,[1],24800 nM
same,IC50,[2],6420 nM
same,IC50,[3],39.2 nM
CCOc1cc2ncnc(Nc3ccc(OCC4CC4)c(Cl)c3)c2cc1NC(=O)/C(F)=C/CN(C)C,IC50,[1],750 nM
same,IC50,[2],1190 nM
same,IC50,[3],3.6 nM
same,IC50,[4],3.5 nM
CCOc1cc2ncnc(Nc3ccc(Oc4ccc(C)nc4)c(Cl)c3)c2cc1NC(=O)/C(F)=C/CN(C)C,IC50,[1],1670 nM
same,IC50,[2],2490 nM
same,IC50,[3],4.5 nM
same,IC50,[4],7.1 nM
COc1cc2ncnc(Nc3ccc(F)c(Cl)c3)c2cc1NC(=O)/C(F)=C\CN1CCOCC1,IC50,[1],830 nM
same,IC50,[2],1110 nM
COc1cc2ncnc(Nc3ccc(F)c(Cl)c3)c2cc1NC(=O)/C(F)=C/CN1CCOCC1,IC50,[1],2630 nM
same,IC50,[2],2020 nM
same,IC50,[4],59.8 nM
same,IC50,[5],1540 nM
C=CC(=O)Nc1cc2c(Nc3ccc(F)c(Cl)c3)ncnc2cc1OCCCN1CCOCC1 [CANERTINIB],microsomal CLint at 1 µM,[6],50 µL/min/mg
same,microsomal CLint at 1 µM,[7],105 µL/min/mg
same,microsomal CLint at 1 µM,[8],5 µL/min/mg
same,microsomal CLint at 1 µM,[9],26 µL/min/mg
same,microsomal CLint at 1 µM,[10],221 µL/min/mg
O=C(Nc1cc2c(Nc3ccc(F)c(Cl)c3)ncnc2cc1O[C@H]1CCOC1)/C(F)=C/CN1CCCCC1,IC50,[1],1560 nM
same,IC50,[2],290 nM
same,IC50,[3],2.6 nM
same,IC50,[4],16.4 nM
COc1cc2ncnc(Nc3ccc(OCc4cccc(F)c4)c(Cl)c3)c2cc1NC(=O)/C(F)=C\CN(C)C,IC50,[1],1690 nM
same,IC50,[2],2000 nM
same,IC50,[3],1.3 nM
CCOc1cc2ncnc(Nc3ccc(Oc4ccc(C)nc4)c(Cl)c3)c2cc1NC(=O)/C(F)=C/CN1CCCCC1,IC50,[1],3490 nM
same,IC50,[2],3600 nM
same,IC50,[3],12.9 nM
same,IC50,[4],37.9 nM
CCOc1cc2ncnc(Nc3ccc(OCc4ccccn4)c(Cl)c3)c2cc1NC(=O)/C(F)=C/CN(C)C,IC50,[1],340 nM
same,IC50,[3],0.18 nM
same,IC50,[4],3.77 nM
same,IC50,[5],1.38 nM
same,microsomal CLint at 1 µM,[6],27 µL/min/mg
same,microsomal CLint at 1 µM,[7],33 µL/min/mg
same,microsomal CLint at 1 µM,[8],47 µL/min/mg
same,microsomal CLint at 1 µM,[9],95 µL/min/mg
same,microsomal CLint at 1 µM,[10],97 µL/min/mg
same,IC50,[11],> 10000 nM
same,IC50,[12],> 10000 nM
same,IC50,[13],> 10000 nM
same,IC50,[14],> 10000 nM
same,IC50,[15],> 10000 nM
same,AUC(0-inf),[16],16.6 µM·h
same,Cmax,[17],2660 nM
same,CL/F,[18],20 mL/min/kg
same,Vz,[19],3.94 L/kg
same,bioavailability,[20],89.4%
same,Kp at 6 h,[21],11
same,Kp at 6 h,[22],0.29
same,inhibition at 1 µM,[23],0%
same,inhibition at 10 µM,[24],3.06%
same,T/C,[25],15.6%
CCOc1cc2ncnc(Nc3ccc(OCC4CC4)c(Cl)c3)c2cc1NC(=O)/C(F)=C\CN(C)C,IC50,[1],1340 nM
same,IC50,[2],2980 nM
same,IC50,[3],11.2 nM
O=C(Nc1cc2c(Nc3ccc(F)c(Cl)c3)ncnc2cc1O[C@H]1CCOC1)/C(F)=C/CN1CCOCC1,IC50,[1],11500 nM
same,IC50,[2],4370 nM
same,IC50,[5],1570 nM
same,inhibition at 1 µM,[23],0.94%
same,inhibition at 10 µM,[24],11.1%
COc1cc2ncnc(Nc3cccc(Br)c3)c2cc1NC(=O)/C(F)=C\CN(C)C,IC50,[1],1200 nM
same,IC50,[2],4100 nM
same,IC50,[3],5 nM
COc1cc2ncnc(Nc3cccc(Br)c3)c2cc1NC(=O)/C(F)=C/CN(C)C,IC50,[1],2100 nM
same,IC50,[2],3300 nM
same,IC50,[3],2.6 nM
same,IC50,[4],8.3 nM
O=C(Nc1cc2c(Nc3ccc(F)c(Cl)c3)ncnc2cc1O[C@H]1CCOC1)/C(F)=C\CN1CCOCC1,IC50,[1],10900 nM
same,IC50,[2],3010 nM
CCOc1cc2ncnc(Nc3ccc(Oc4ccc(C)nc4)c(Cl)c3)c2cc1NC(=O)/C(F)=C\CN(C)C,IC50,[1],5900 nM
same,IC50,[2],2940 nM
same,IC50,[3],9.5 nM
CCOc1cc2ncnc(Nc3ccc(OCc4ccccn4)c(Cl)c3)c2cc1NC(=O)/C(F)=C\CN(C)C,IC50,[2],1130 nM
COc1cc2ncnc(Nc3ccc(OCc4cccc(F)c4)c(Cl)c3)c2cc1NC(=O)/C(F)=C/CN(C)C,IC50,[1],4020 nM
same,IC50,[2],2060 nM
same,IC50,[3],1.56 nM
same,IC50,[4],2.1 nM
CN(C)C/C=C(/F)C(=O)Nc1cc2c(Nc3ccc(F)c(Cl)c3)ncnc2cc1O[C@H]1CCOC1,IC50,[1],3060 nM
same,IC50,[2],1530 nM
same,IC50,[4],25.8 nM
same,IC50,[5],97.1 nM
same,inhibition at 1 µM,[23],6.37%
same,inhibition at 10 µM,[24],39.5%
COc1cccc2c1C(=O)c1c(O)c3c(c(O)c1C2=O)C[C@@](O)(C(=O)CO)C[C@@H]3O[C@H]1C[C@H](N)[C@H](O)[C@H](C)O1 [DOXORUBICIN],inhibition of growth at 5 µM,[26],79.8%
